One assay addresses T1, NTPDase2 (Homo sapiens, UniProt Q9Y5L3).
T1 sequence (Q9Y5L3 1-495): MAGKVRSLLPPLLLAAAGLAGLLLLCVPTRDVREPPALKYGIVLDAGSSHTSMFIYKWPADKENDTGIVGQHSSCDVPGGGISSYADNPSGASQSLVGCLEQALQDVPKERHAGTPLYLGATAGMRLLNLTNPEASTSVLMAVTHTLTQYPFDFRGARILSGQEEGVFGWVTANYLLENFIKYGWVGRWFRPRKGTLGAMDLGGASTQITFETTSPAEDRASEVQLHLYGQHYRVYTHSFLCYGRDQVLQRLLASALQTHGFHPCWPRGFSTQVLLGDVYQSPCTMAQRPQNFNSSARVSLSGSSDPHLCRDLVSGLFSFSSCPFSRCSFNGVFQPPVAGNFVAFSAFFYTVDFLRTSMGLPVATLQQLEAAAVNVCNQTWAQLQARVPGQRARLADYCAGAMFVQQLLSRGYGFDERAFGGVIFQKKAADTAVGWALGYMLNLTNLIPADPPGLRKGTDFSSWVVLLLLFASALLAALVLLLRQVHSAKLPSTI
Description: NTPDase2 hydrolysis assay. Format: in vitro ADME. The note with it: 100 μM ATP (100% reference). The gist of the method:
(§1)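 Enzymes were transiently expressed in COS-7 cells. Crude protein extracts were made by sonication, 300g clearing at 4 °C and storage at −80 °C, with protein measured by Bradford. Extract was preincubated 3 min at 37 °C in Tris-Ringer buffer, pH 7.4. […] Activity of untransfected-cell extract was subtracted.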

Another assay concerns the target T2, NTPDase3 (Homo sapiens, UniProt O75355).
T2 sequence (O75355 1-529): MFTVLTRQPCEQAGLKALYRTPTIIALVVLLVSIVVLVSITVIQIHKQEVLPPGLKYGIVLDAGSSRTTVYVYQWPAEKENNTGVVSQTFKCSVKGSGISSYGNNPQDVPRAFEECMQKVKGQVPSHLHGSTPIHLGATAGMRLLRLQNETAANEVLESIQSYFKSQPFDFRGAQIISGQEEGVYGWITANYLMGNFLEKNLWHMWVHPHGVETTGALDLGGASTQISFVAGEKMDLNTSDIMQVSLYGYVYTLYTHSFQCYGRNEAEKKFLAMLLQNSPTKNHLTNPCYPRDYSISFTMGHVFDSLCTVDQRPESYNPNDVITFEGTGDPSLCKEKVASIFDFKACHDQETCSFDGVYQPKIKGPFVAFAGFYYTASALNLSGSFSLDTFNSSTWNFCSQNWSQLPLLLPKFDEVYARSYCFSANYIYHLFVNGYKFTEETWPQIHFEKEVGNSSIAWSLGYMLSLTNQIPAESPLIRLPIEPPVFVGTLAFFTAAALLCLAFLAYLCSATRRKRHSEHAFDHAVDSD
Nature of the assay: NTPDase3 hydrolysis assay. Format: in vitro ADME. The note with it: 100 μM ATP (100% reference). The method, boiled down: as §1

On to `Nc1ncnc2c1ncn2[C@@H]1O[C@H](COP(=O)(O)OP(=O)(O)OP(=O)(O)O)[C@@H](O)[C@H]1O` [ATP], for which the “hydrolysis rate by NTPDase2” value at NTPDase2 is listed as 1006 ± 60 nmol Pi·min^−1·mg protein^−1. Moreover, the “hydrolysis rate by NTPDase3” value at NTPDase3 is 533 ± 42 nmol Pi·min^−1·mg protein^−1.

The values above are taken from paper PMC4358770 (Journal of medicinal chemistry, 2010).
